Compound activity deposited in PubChem BioAssay by The Scripps Research Institute Molecular Screening Center.
CHO parental Ca: ATP-evoked calcium signal inhibitors, parental CHO, primary screen, counter-screen for OX1R antagonist project, cell-based, fluorescence, Fluo-8 calcium dye; parental CHO-K1, ATP-induced calcium, Fluo-8 fluorescence; inhibition, % at 5.6 µM; actives 0.63% (n = 330,000);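 active = inhibition above that plate's mean sample inhibition plus 3 SD, cut at about 26% in these data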;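 also: 0% = ATP-challenged DMSO wells and 100% = DMSO wells without ATP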
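Assay system: parental CHO cells; Read-out basis: percent inhibition of ATP-evoked calcium rise, normalized to controls; Benchmarks: ATP and no-ATP DMSO wells; Compound dosing: single nominal dose of 5.6 µM per compound; Signal: Fluo-8 calcium dye fluorescence; Also added: ATP as calcium-mobilizing challenge; Repeats: singlicate.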
GPR7 antag: GPR7 receptor antagonists, primary screen, cell-based, fluorescence, single concentration | actives 1.1% (n = 290,000) | GPR7-expressing cells, fluorescence antagonist assay | inhibition, % at 4.4 µM | AID 1861, 2009; in the data active = inhibition above about 16%, passing the limit was not always enough;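 also: cells stimulated with the agonist NPW; 0% = agonist with vehicle and 100% = vehicle without agonist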
Target sequence (P48145 whole entry, looked up): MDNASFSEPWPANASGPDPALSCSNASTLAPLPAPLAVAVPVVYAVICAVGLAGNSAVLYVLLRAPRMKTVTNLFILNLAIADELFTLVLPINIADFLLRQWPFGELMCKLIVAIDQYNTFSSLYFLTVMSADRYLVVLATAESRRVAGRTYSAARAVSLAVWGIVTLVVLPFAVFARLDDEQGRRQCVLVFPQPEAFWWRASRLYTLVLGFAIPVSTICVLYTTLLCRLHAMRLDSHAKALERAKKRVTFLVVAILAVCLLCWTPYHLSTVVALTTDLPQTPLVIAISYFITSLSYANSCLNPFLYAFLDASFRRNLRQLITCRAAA
TAAR1 antag: human TAAR1 antagonists, primary screen, Fluo-8 calcium fluorescence, CHO RD-HGA16 cells; inhibition, % at 3 µM; antagonist; actives 1.5% (n = 360,000);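 active = inhibition above a per-plate cutoff, the mean inhibition of test compounds on that plate plus 3 SD, cut at about 49% in these data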;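 also: 0% = DMSO plus EC80 beta-PEA response and 100% = DMSO alone without agonist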
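Test system: CHO RD-HGA16 cells bearing hTAAR1 | Reagent: β-PEA, EC80 | Compound dosing: 3 µM, single point | Schedule: Dye loading 75 min at 37 °C, then 30 min room temperature | Signal: Calcium fluorescence with Fluo-8 | Evaluation: Percent inhibition of PEA-evoked calcium signal, max/basal emission ratio | Control set: DMSO-only wells and EC80 β-PEA-stimulated wells | Repeats: Singlicate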
OX1R antag-1: antagonists of human orexin 1 receptor (OX1R); OX1R-expressing cells, FRET antagonist read-out; inhibition, % at 6.6 µM; actives 1.8% (n = 330,000); AID 485270, 2010; in the data active = inhibition mostly above about 38%, no sharp cut-off; inactive = mostly below about 40%;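 also: 0% = agonist challenge alone and 100% = reference antagonist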
TAAR1 agonist: human TAAR1 agonists, primary screen, Fluo-8 calcium fluorescence, CHO RD-HGA16 cells; vehicle wells 0%, saturating PEA agonist 100%; AID 624467, 2012; actives 0.99% (n = 360,000); activation, % at 3 µM;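 active = activation above the mean activation of all test compounds in the run plus 3 SD, cut at about 38% in these data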
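Signal – calcium-sensitive Fluo-8 signal, excitation 470-495, emission 515-575 nm · System – RD-HGA16 (CHO) cells co-expressing Gα16 and hTAAR1 · Incubation – 17-24 h seeding, 75 min 37 °C dye, 30 min RT · Compound dosing – 3 µM single concentration · Repeats – no replicates (n 1)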
OX1R antag-2: OX1R (HCRTR1) antagonists, primary screen, fluorescence, CHO/OX1R cells, Fluo-8 calcium, orexin A; Fluo-8 calcium fluorescence; inhibition, % at 5 µM; actives 0.43% (n = 330,000);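 active = inhibition above its plate's threshold, mean inhibition of all tested compounds on the plate plus 3 SD, cut at about 37% in these data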;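 also: 0% = orexin A challenge wells and 100% = SB-334867-A antagonist wells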
OX1R HTRF conf: OX1R (HCRTR1) antagonists, confirmation, cell-based, HTRF | shares compounds with OX1R antag-1 | OX1R-expressing cells, HTRF antagonist assay | inhibition, % at 6.6 µM | actives 49% (n = 1,800) | AID 492964, 2010; in the data active = inhibition above about 55%;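 also: CHO cells expressing OX1R stimulated with orexin A at about EC80; 0% = agonist challenge alone and 100% = reference antagonist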
CHO-K1 HTRF: signal inhibition in parental CHO-K1 cells, counter-screen for OX1R antagonist project, cell-based, HTRF. HTRF counterscreen. AID 493232, 2011. actives 48% (n = 1,800). inhibition, % at 6.6 µM. shares compounds with OX1R antag-1; in the data active = inhibition above about 17%;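 also: 0% = agonist challenge with vehicle and 100% = vehicle alone without agonist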
* marks the source's active call; other numbers are inactive results; / = not tested or not shown; + = active, no number. Rows were chosen to be rich in hits. Some 4.6% of all compounds tested hit in one or more screens of this group.

SMILES	CHO parental Ca	GPR7 antag	TAAR1 antag	OX1R antag-1	TAAR1 agonist	OX1R antag-2	OX1R HTRF conf	CHO-K1 HTRF
C/[N+]([O-])=C1\Cc2ccccc2C1=O	-12	0	-12	105*	13	-16	52	63*
O=[N+]([O-])c1ccc(C[n+]2ccc(Cc3ccccc3)cc2)cc1	-1	3	-1	111*	6	-15	73*	48*
COc1ccc(-n2nc([N+](=O)[O-])c(=NCCc3ccc(Cl)cc3)n2O)cc1	-24	10	15	19	1	-15	/	/
O=C(/C=C(\Nc1ccc(Cl)c(C(F)(F)F)c1)c1ccccc1)c1ccccc1	/	/	-18	/	0	/	/	/
O=c1[nH]c2ccc(Cl)cc2c(-c2ccccc2)c1[N+](=O)[O-]	-15	5	5	81*	1	16	75*	6
O=C(COC(=O)c1cc(-c2ccncc2)nc2ccccc12)Nc1ccc2c(c1)OCO2	1	0	/	152*	/	-1	35	24*
COc1cccc(/C=N/Nc2ccnc(=O)[nH]2)c1O	-2	-14	-4	10	2	-4	/	/
COc1ccc(-c2c(C#N)c(SCc3c(C)noc3C)nc3c2C(=O)CC(C)(C)C3)cc1	-9	1	-8	1	2	-8	/	/
O=C(Nc1cccc(Cl)c1)c1ccccc1	-10	/	0	11	4	-17	/	/
CC(=O)c1nnn(-c2ccc([N+](=O)[O-])cc2C)c1C	-16	7	2	162*	3	-16	27	40*
COc1ccc(NC(=O)c2cccc(NC(=O)c3ccccc3)c2)c(OC)c1	-17	-9	17	12	8	-22	/	/
O=[N+]([O-])c1ccc(S(=O)(=O)N(CCCN2CCOCC2)Cc2cccs2)cc1	-23	5	1	86*	-1	-24	32	43*
COc1ccc2nc(NC(=O)c3cccnc3SC)sc2c1	-11	1	4	88*	3	12	77*	10
O=C(NCc1ccco1)c1ccc(-c2ccc3nccn3c2)cc1	/	/	2	/	0	/	/	/
O=C(N=Nc1c(O)[nH]c2ccccc12)c1ccco1	-1	-7	0	113*	9	-10	99*	55*
C[C@H](CO)N1C[C@H](C)[C@H](CN(C)S(=O)(=O)c2ccc(C#N)cc2)OCc2cnnn2CCCC1=O	/	/	-25	/	1	/	/	/
CCN(CC)CCSc1nc(O)c(-c2ccccc2)c(=O)n1-c1ccccc1	-1	-2	-19	7	1	-7	/	/
Cc1ccc(N/N=C(\C#N)C(=N)N2CCCCC2)cc1	-2	-1	3	6	1	-6	/	/
CCOc1ccc(NC2OCC(O)C(O)C2O)c([N+](=O)[O-])c1 (configuration not stated)	-7	4	-1	82*	14	-12	34	31*
O=C(COC(=O)c1cccc(S(=O)(=O)N2CCCC2)c1)Nc1cccc(Br)c1	/	/	-5	/	3	/	/	/
N#Cc1cc([N+](=O)[O-])ccc1NC(=O)COC(=O)C1CC2CCCC(C1)C2=O (configuration not stated)	-3	/	-6	88*	2	-20	33	43*
COc1ccc(C(CNC(=O)c2cc(S(=O)(=O)N3CCN(c4ccccc4)CC3)ccc2Cl)N(C)C)cc1 (configuration not stated)	-12	/	15	9	12	6	/	/
CCCC[C@@H]1CC2=C(C(=O)OC(C)(C)O2)[C@H](c2ccc(C(C)C)cc2)O1	/	/	0	/	2	/	/	/
